# Measured values published in ChEMBL document CHEMBL4513216, “Probing the Open Global Health Chemical Diversity Library for Multistage-Active Starting Points for Next-Generation Antimalarials” (ACS Infect Dis, 2020).
# Assay: Toxicity liver stage against HepG2, at 10uM
# Type: cell-based
# Set-up: test concentration 10 uM, cell line HepG2-A16-CD81EGFP
# Conditions: human, HepG2-A16-CD81EGFP cells; read-out: INHIBITION
# Method in brief: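 Uninfected HepG2-A16-CD81EGFP cells, 3 × 10^3 per well, 1536-well, plated on prespotted compound at 10 μM final, parasite-free screening media added to match infected plates; puromycin 10 μM positive, DMSO 0.5% negative; run in parallel with 48 h PbLuc assay at 37 °C, 5% CO2; viability by CellTiter-Glo luminescence, normalized to controls.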
row,SMILES,cytotoxicity at 10 µM
1,Cc1nn(C)c(C)c1NC(=O)CN1CCOC(CN(C)C)C1 (stereo unspecified),-8.72%
2,CC(C)(CN1CCCC1)CN1CCC(Cn2cc(C3CC3)nn2)CC1,-12.2%
3,COCc1noc(-c2ccc(N(C)Cc3cn(C)nc3C)nc2)n1,-9.75%
4,CN1CCN(CCCNC(=O)CCc2nc3cc(Br)cnc3[nH]2)CC1,-124%
5,O=C(c1cccnc1-n1cncn1)N1CCC(Nc2ccccc2)CC1,7.1%
6,COC[C@]12COC[C@H]1CN(C(=O)C1CCSCC1)C2,2.2%
7,c1ccc(Cc2cncc(C3CCCN3C3CCOCC3)n2)cc1 (stereo unspecified),1.4%
8,COc1ccc(-n2cc(CNC(=O)c3ccccn3)nn2)cc1,-4.05%
9,CN(CC(F)(F)F)C(=O)C1CSCN1C(=O)OC(C)(C)C (stereo unspecified),-0.265%
10,CNC(=O)c1ccc(N(C)C2CCC2)nn1,4.49%
11,Cc1cn2c(n1)CCC(NC(=O)CNS(C)(=O)=O)C2 (stereo unspecified),-9.84%
12,NC(=O)CN(C(=O)Cc1cccc(C(F)(F)F)c1)C1CCCC1,3.71%
13,CCOCC1COCCC12CCN(C(=O)CCOC)CC2 (stereo unspecified),-6.4%
14,N#Cc1ccccc1CN1CCC(CN2CCOCC2)C1 (stereo unspecified),-4.5%
15,Cc1ccc(N2CCCC(c3[nH]ncc3-c3ccccc3)C2)nn1 (stereo unspecified),2.51%
16,Cc1cncnc1C1CCN(C(=O)CN(C)C)CC1,-7.91%
17,Cc1ccc(C(=O)N(C)C)cc1NC(=O)COCC1CC1,2.95%
18,CCc1ccccc1NC(=O)NCc1nnc(SC)n1C,3.73%
19,O=C(c1ccc(-n2cncn2)cc1)N1CCN(c2cnccn2)CC1,2.45%
20,O=c1cc2c(nn1CN1CCSCC1)CCC2,-4.86%
21,CCOCCNC(=O)c1cccc(Cn2nc(C)cc2C)c1,-7.69%
22,Cc1nc(-c2ccccc2)sc1CSC(C)C(N)=O (stereo unspecified),-6.55%
23,Cn1c(CCC(=O)N2CCCC3(CNC(=O)O3)C2)nc2cccnc21 (stereo unspecified),2.3%

row,SMILES,cytotoxicity at 10 µM
1,Cc1ccc(S(N)(=O)=O)cc1C(=O)NC1CCCC1,1.86%
2,CCN(CC)S(=O)(=O)N(Cc1ccccn1)Cc1ccccc1C,16.9%
3,O=C(Nc1ccccc1F)N(CCO)Cc1ccsc1,2.05%
4,Cn1cnc2ccc(NC(=O)CC3CCN(C4CCCCC4)CC3)cc21,25.9%
5,O=C1C[C@@H]2CCN(Cc3ccccc3)C[C@@H]2CCN1c1ccccc1,3.16%
6,CN(C)CCO[C@H]1CN(Cc2ccoc2)[C@@H]2COC[C@H]12,-1.23%
7,COCC(=O)N1CC[C@]2(O)CCN(Cc3ccsc3)C[C@@H]2C1,0.196%
8,COCCN1CC(=O)N2CC[C@@H](O)C[C@H]2C1=O,-8.03%
9,CC(=O)N[C@H]1C[C@@H](c2nc(-c3ccc4c(c3)OCO4)no2)N(C)C1,-2.92%
10,Cc1cccc(CN2CCCn3c(nnc3CN3CCCC3=O)C2)n1,2.14%
11,c1cc(CO[C@H]2CC[C@H]3[C@H]2OCCN3Cc2nccs2)ccn1,-109%
12,CN(c1cccnc1N1CCCC1)S(=O)(=O)c1cnn(C)c1,-4.28%
13,COc1ccccc1C(=O)N1CCN(C(=O)CCCc2cn[nH]c2)CC1,2.68%
14,CN(C)S(=O)(=O)N1CCN(CC2CCOc3ccccc3C2)CC1 (stereo unspecified),-0.529%
15,CS(=O)(=O)CCCOc1cccc(-n2ccnc2)c1,5.13%
16,COc1ccccc1[C@@H]1CN(Cc2nccn2C)C[C@H]1C(=O)O,-4.83%
17,Cc1noc(C)c1CNS(=O)(=O)N(C)Cc1ccccc1Br,17.8%
18,COc1ccc(-c2nnc(CNCCn3cccn3)o2)cc1,-14.5%
19,CO[C@@H]1CCC[C@@H](NC(=O)C(C)(C)c2cccc(F)c2)[C@H]1O,-1.09%
20,Cc1cccnc1NC(=O)NC(CCO)C(C)(C)C (stereo unspecified),2.3%
21,COc1ccc(-n2nc(C)c(C(C)=O)c2C)cc1CO,11.2%
22,CC(=O)N1CC[C@H]2N(C)CC[C@@]2(C(=O)Nc2cccnc2)CC1,-111%
23,CNC(=O)c1cccnc1NCc1ccc(Cn2ccnc2)cc1,90.3%

row,SMILES,cytotoxicity at 10 µM
1,FC(F)(F)c1ccc(CNC[C@H]2COCc3nc4cccnc4n32)cc1,8.04%
2,CCOCC(=O)N(Cc1ccccn1)Cc1ccccc1C,3.21%
3,Cc1nn(C)cc1CN1CCC(c2ncc(Cl)cc2S(C)(=O)=O)CC1,-0.1%
4,COCc1ccc(CN[C@H]2C[C@@H](Cc3cc(CCO)on3)C2(C)C)o1,-1.68%
5,COCCNc1ncc(-c2onc(C)c2C)c(-c2ccco2)n1,5.92%
6,CC(=O)NC1CCCN(C(=O)Nc2nnc(C(C)C)s2)C1 (stereo unspecified),12.6%
7,CCOC(=O)c1cnn(C2CCN(C(=O)CC3C=CCC3)CC2)c1N (stereo unspecified),7.87%
8,CN(C)C(=O)c1nc2c(s1)CCCN2Cc1ccccc1,7.58%
9,COc1cc2c(cc1-c1nc3c(cnn3C)[nH]1)OCO2,-8.9%
10,Cc1ccc2nc(CNCCCN3CCCC3=O)cc(O)c2c1,-1.14%
11,CCc1nnc2n1CC(CNCc1ccncc1)CC2 (stereo unspecified),-15.1%
12,CN(C)C(=O)N1CCC(c2nc3ccc(-c4ccccc4)cn3n2)CC1,5.9%
13,CN(C)C(=O)c1cnc2n1CCN(Cc1ccsc1)C2,-68%
14,Cc1cc(C)n(-c2ccc3nnc(C)n3n2)n1,17.8%
15,CN(c1ccc(F)cc1)S(=O)(=O)c1cc2c(c(C(=O)O)c1)OCCO2,-5.79%
16,CN(C(=O)Cc1ccc(F)cc1)C1CCN(c2ccccn2)CC1,-15.8%
17,Cc1nn(C)c(N(C)C)c1CNCc1ccc(N(C)C)nc1,-1.24%
18,Cc1ccc(CN2CC[C@H]3O[C@@H](C(=O)N4CCCO4)CC[C@H]32)s1,-3.29%
19,COc1ccc(-n2ncc3c2NC(=O)CSC3C(C)C)cc1 (stereo unspecified),17.4%
20,CN1CCN(Cc2ccccc2CNC(=O)c2ccc(Br)cc2F)CC1,4.65%
21,CC(C)Oc1ccc(C(=O)NCc2ccnc(N3CCCC3)c2)cn1,47.3%
22,COc1ccc2c(c1)c(-c1nc(N(C)C)ncc1CN)cn2C,7.43%
23,Cc1csc(CN(CC2CCCO2)C(=O)c2cccnc2C)n1 (stereo unspecified),0.459%

row,SMILES,cytotoxicity at 10 µM
1,CN1CCN(Cc2cccnc2)C(=O)C12CCN(C1CCOC1)CC2 (stereo unspecified),-111%
2,NC1CCc2nc(-c3ccncc3)nc(Nc3cccc(F)c3)c2C1 (stereo unspecified),26.4%
3,CC(C)c1nc(S(=O)(=O)Nc2ccnn2C2CCCC2)c[nH]1,-3.36%
4,O=c1[nH]c2cn(-c3ccc(F)cc3)c(=O)n2n1Cc1cccc(Cl)c1,6.59%
5,O=C(O)c1cc(NS(=O)(=O)c2ccccc2F)ccc1N1CCSCC1,-5.27%
6,CN(C)CC1CSCCCN1C(=O)Nc1ccc(C(C)(C)C)cc1 (stereo unspecified),6.79%
7,CC1CN(C)c2ccccc2N(C(=O)c2c[nH]c(C(C)C)n2)C1 (stereo unspecified),3.61%
8,CN1C(Cn2cccn2)C[C@@H]2CN(Cc3cccnc3)CC[C@@H]21 (stereo partly specified),8.01%
9,Clc1ccccc1Cn1cc(CNC2CCc3ncnn3C2)cn1 (stereo unspecified),1.91%
10,COc1ccc(C)cc1CCNS(=O)(=O)c1ccc2c(c1)CCC(=O)N2,-45.5%
11,Nc1ccnc(N2CCCC(CO)(Cc3cccc(Cl)c3)C2)n1 (stereo unspecified),0.528%
12,COc1ccc(CCN2CCC(N3CCN(C)C3=O)CC2)cc1,-6.64%
13,Cc1noc(CCNC(=O)c2ccc(N(C)C)c(F)c2)n1,6.05%
14,COc1ccccc1CNC(=O)c1[nH]ncc1Cl,1.72%
15,CN(C)CC(=O)N1CCC2(CCN(Cc3ccccn3)C2=O)C1 (stereo unspecified),1.23%
16,CN(c1ccc(C(=O)NCCN2CCOCC2)c(Cl)c1)S(C)(=O)=O,-11.1%
17,CC1CC(=O)c2cnc3nc(N4CCOCC4)[nH]c(=O)c3c2C1 (stereo unspecified),5.31%
18,CN(Cc1nncn1-c1cccc(C(F)(F)F)c1)S(C)(=O)=O,3.01%
19,Cc1csc(NC(=O)CN2CCc3c(nc(C4CC4)n3C)C2)n1,-6.6%
20,CCS(=O)(=O)c1ncc(CN(C)Cc2ccccn2)n1CCOC,-13.3%
21,CN(C)CCN(Cc1ccsc1)C(=O)C1=NNC(=O)CC1,6.62%
22,CCc1ccc(C(=O)NCc2ccnc(N3CCN(C)CC3)c2)o1,-9.07%
23,O=C(c1ccco1)N1Cc2cnn(CC3CC3)c2C(COCC2CC2)C1 (stereo unspecified),4.04%

row,SMILES,cytotoxicity at 10 µM
1,CCOC(C)C(=O)NCc1cccc(CN2CCCCCC2)c1 (stereo unspecified),15.5%
2,O=C(NC1CCCC1)N1CCCC(c2nccn2Cc2ccncc2)C1 (stereo unspecified),-18.3%
3,CCc1cc(N(C)Cc2c(C)nn(C)c2C)n2nccc2n1,0.613%
4,CCCS(=O)(=O)N1C[C@@H](OCc2ccncc2)[C@H]2OCCC[C@H]21,5.56%
5,CC(=O)N[C@H]1CCO[C@@H](c2cccc(NC(=O)C(C)(C)C)c2)C1,6.17%
6,CC(C)C(=O)NC1CCCN(C(=O)c2cc(Cl)ccc2O)C1 (stereo unspecified),-11.4%
7,CNc1ncc(CN(C)C(=O)c2c[nH]nc2-c2cccc(F)c2)cn1,-4.69%
8,CCCc1ccc(C(C)Nc2ncnc3c2CCNC3)cc1 (stereo unspecified),28.1%
9,Fc1ccc(OCCCN2CCCC(Cn3cncn3)C2)cc1 (stereo unspecified),-7.81%
10,Cc1ccc(Cl)cc1NC(=O)C1CSc2ncc(C)c(=O)n2C1 (stereo unspecified),1.42%
11,Cc1cc(NCc2cc3n(n2)CCCN(S(C)(=O)=O)C3)ncn1,-14.3%
12,CCc1ccc2nc(-c3cnn(C)c3)cc(C(=O)N3CCOCC3)c2c1,-2.96%
13,O=C(CCNC(=O)C1CCCC1)NCc1ccccc1Cn1ccnc1,-2.74%
14,Cc1ccccc1-n1cnnc1SCCOCC1CCCO1 (stereo unspecified),-3.73%
15,O=C1CC2(CCCCN2C(=O)Cc2ccccc2)CN1c1cccnc1 (stereo unspecified),-2.71%
16,COc1ccc(CNCC2CCN(CCO)CC2)cc1F,-3.71%
17,COCCCC1CCCCN1Cc1cc(F)ccc1-n1cccn1 (stereo unspecified),-3.13%
18,CCC(C(=O)NCc1ccncc1)N(c1ccc(OC)cc1)S(C)(=O)=O (stereo unspecified),-10.2%
19,CC(C)(C)n1cc(CNc2ccc(CNS(C)(=O)=O)cc2)cn1,16.1%
